In paper PMC9072715 (RSC Advances, 2019) one finds IC50 and Hemolytic effect data, which are given here for two molecules.

One data set has as its system MCF-7 cells. Kind of data set: CCK-8 anti-proliferative assay, MCF-7. It is filed as cell-based, human. The following applies: read-out: IC50 MCF-7; MCF-7, CCK-8, 48 h. Summed up:
(§1)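 Log-phase cells in DMEM were plated at 1 × 10^4 per well and allowed 12 h at 37 °C and 5% CO2. Test compounds (0–80 μM) were added for 48 h. Medium was replaced with medium containing 10% CCK-8 for 4 h, and A450 was read. Percent inhibition was calculated against the untreated control and doxorubicin (positive control), and IC50 was obtained by curve fitting.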
On the technique in general: Formazan colour is commonly taken as a measure of viable cells.

Another data set deals with HeLa cells. Kind of data set: CCK-8 anti-proliferative assay, HeLa. Type of data set: cell-based. The following applies: Homo sapiens, 48 h, read-out: IC50 HeLa, HeLa, CCK-8, 48 h. Put shortly:
as §1

The next data set has as its system rabbit erythrocytes. In words: Hemolysis of red blood cells assay. Type of data set: cell-based, NewZealand rabbit. The following applies: 10% rabbit erythrocyte suspension, 3 to 48 μM, 4 hours, room temperature. Put shortly: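 Heparinized blood came from a healthy New Zealand rabbit. Erythrocytes were washed three times in saline and diluted to a 10% suspension. The suspension was mixed 1:1 by volume with sample solution (0–48 μM test compound) and left 4 h at room temperature. Hemolysis was then assessed by observation.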

Where only a bound is given, the exact number is not on record here.

The IC50 is the concentration needed to halve the response being measured. `C/C=C(/C)C(=O)O[C@H]1[C@H](OC(C)=O)[C@]2(CO)[C@H](O)C[C@]3(C)C(=CC[C@@H]4[C@@]5(C)CC[C@H](O[C@@H]6O[C@H](C(=O)O)[C@@H](O[C@@H]7O[C@H](CO)[C@@H](O)[C@H](O)[C@H]7O)[C@H](O)[C@H]6O[C@@H]6O[C@H](CO)[C@@H](O)[C@H](O)[C@H]6O)[C@](C)(CO)[C@@H]5CC[C@]43C)[C@@H]2CC1(C)C` [Compound 7, Escin Ib]: the IC50 with MCF-7 cells is > 80 µM; with HeLa cells it was 55 µM. For the molecule `C/C=C(\C)C(=O)O[C@H]1[C@H](OC(C)=O)[C@]2(CO)[C@H](O)C[C@]3(C)C(=CC[C@@H]4[C@@]5(C)CC[C@H](O[C@@H]6O[C@H](C(=O)O)[C@@H](O[C@@H]7O[C@H](CO)[C@@H](O)[C@H](O)[C@H]7O)[C@H](O)[C@H]6O[C@@H]6O[C@H](CO)[C@@H](O)[C@H](O)[C@H]6O)[C@](C)(CO)[C@@H]5CC[C@]43C)[C@@H]2CC1(C)C` [Compound 6, Escin Ia], the Hemolytic effect result in the data set on rabbit erythrocytes is “showed hemolytic effect at 24 and 48 μM”.
